Measurements taken from ChEMBL document CHEMBL5058577, “EUbOPEN Chemogenomics Library 2 (Multiplex)” (2022).

Test system: HEK-293T
Assay: Multiplex assay against HEK293T
Type: toxicity, cell-based
Conditions: human
Method in brief: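 Values for tubulin, mitochondrial-mass and membrane-permeability phenotypes are per cents of cells with healthy nuclei. These cells were identified by CellPathfinder machine-learning gating of live cells that had been stained at seeding with Hoechst33342, BioTracker Green Microtubule Cytoskeleton Dye, MitoTracker Red and Annexin V Alexa Fluor 680 and imaged on a CQ1 microscope at 37°C and 5% CO2 after compound addition. The gating first set Hoechst high-intensity objects apart from normal cells, then split normal cells into healthy, pyknosed or fragmented nuclei, and pyknosed cells into mitotic or apoptotic.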

[1] = 12 h, 1 µM, compound concentration 1 uM, replicate 1
[2] = 12 h, 1 µM, compound concentration 1 uM, replicate 2
[3] = 12 h, 10 µM, compound concentration 10 uM, replicate 1
[4] = 12 h, 10 µM, compound concentration 10 uM, replicate 2
[5] = 24 h, 1 µM, compound concentration 1 uM, replicate 1
[6] = 24 h, 1 µM, compound concentration 1 uM, replicate 2
[7] = 24 h, 10 µM, compound concentration 10 uM, replicate 1
[8] = 24 h, 10 µM, compound concentration 10 uM, replicate 2
[9] = 48 h, 1 µM, compound concentration 1 uM, replicate 1
[10] = 48 h, 1 µM, compound concentration 1 uM, replicate 2
[11] = 48 h, 10 µM, compound concentration 10 uM, replicate 1
[12] = 48 h, 10 µM, compound concentration 10 uM, replicate 2

## CCCCC[C@H](O)/C=C/[C@H]1[C@H](O)CC(=O)[C@@H]1CCCCCCC(=O)O [ALPROSTADIL]
[1]
  Population Apoptotic (%): 35%
  Population Fragmented Nuclei (%): 7%
  Population Healthy Nuclei (%): 79%
  Population Hoechst High Intensity Objects (%): 7%
  Population Membrane Permeable-Phenotype (%): 0%
  Population Mitochondria Different-Phenotype (%): 42%
  Population Mitotic Cells (%): 64%
  Population Normal (%): 92%
  Population Pyknosed Nuclei (%): 13%
  Population Tubulin-Different-Phenotype (%): 28%
  Total Cell Count: 471
[2]
  Population Apoptotic (%): 50%
  Population Fragmented Nuclei (%): 6%
  Population Healthy Nuclei (%): 80%
  Population Hoechst High Intensity Objects (%): 6%
  Population Mitochondria Different-Phenotype (%): 55%
  Population Mitotic Cells (%): 49%
  Population Normal (%): 93%
  Population Tubulin-Different-Phenotype (%): 18%
  Total Cell Count: 392
[3]
  Population Apoptotic (%): 33%
  Population Fragmented Nuclei (%): 7%
  Population Healthy Nuclei (%): 78%
  Population Hoechst High Intensity Objects (%): 6%
  Population Membrane Permeable-Phenotype (%): 1%
  Population Mitochondria Different-Phenotype (%): 48%
  Population Mitotic Cells (%): 66%
  Population Normal (%): 93%
  Population Pyknosed Nuclei (%): 14%
  Population Tubulin-Different-Phenotype (%): 33%
  Total Cell Count: 318
[4]
  Population Healthy Nuclei (%): 75%
  Population Hoechst High Intensity Objects (%): 9%
  Population Membrane Permeable-Phenotype (%): 0%
  Population Mitochondria Different-Phenotype (%): 64%
  Population Normal (%): 90%
  Population Pyknosed Nuclei (%): 17%
  Population Tubulin-Different-Phenotype (%): 30%
  Total Cell Count: 309
[5]
  Population Apoptotic (%): 35%
  Population Fragmented Nuclei (%): 9%
  Population Healthy Nuclei (%): 79%
  Population Hoechst High Intensity Objects (%): 3%
  Population Membrane Permeable-Phenotype (%): 1%
  Population Mitochondria Different-Phenotype (%): 22%
  Population Mitotic Cells (%): 64%
  Population Normal (%): 96%
  Population Pyknosed Nuclei (%): 10%
  Population Tubulin-Different-Phenotype (%): 15%
  Total Cell Count: 605
[6]
  Population Apoptotic (%): 34%
  Population Fragmented Nuclei (%): 6%
  Population Healthy Nuclei (%): 85%
  Population Hoechst High Intensity Objects (%): 4%
  Population Membrane Permeable-Phenotype (%): 0%
  Population Mitochondria Different-Phenotype (%): 35%
  Population Mitotic Cells (%): 65%
  Population Normal (%): 95%
  Population Pyknosed Nuclei (%): 8%
  Population Tubulin-Different-Phenotype (%): 14%
  Total Cell Count: 526
[7]
  Population Apoptotic (%): 32%
  Population Fragmented Nuclei (%): 11%
  Population Healthy Nuclei (%): 76%
  Population Hoechst High Intensity Objects (%): 2%
  Population Membrane Permeable-Phenotype (%): 0%
  Population Mitochondria Different-Phenotype (%): 26%
  Population Mitotic Cells (%): 67%
  Population Normal (%): 97%
  Population Pyknosed Nuclei (%): 12%
  Population Tubulin-Different-Phenotype (%): 23%
  Total Cell Count: 439
[8]
  Population Apoptotic (%): 36%
  Population Fragmented Nuclei (%): 7%
  Population Healthy Nuclei (%): 79%
  Population Hoechst High Intensity Objects (%): 8%
  Population Mitochondria Different-Phenotype (%): 50%
  Population Mitotic Cells (%): 63%
  Population Normal (%): 91%
  Population Tubulin-Different-Phenotype (%): 22%
  Total Cell Count: 345
[9]
  Population Apoptotic (%): 32%
  Population Fragmented Nuclei (%): 13%
  Population Healthy Nuclei (%): 79%
  Population Hoechst High Intensity Objects (%): 2%
  Population Membrane Permeable-Phenotype (%): 2%
  Population Mitochondria Different-Phenotype (%): 12%
  Population Mitotic Cells (%): 67%
  Population Normal (%): 97%
  Population Pyknosed Nuclei (%): 7%
  Population Tubulin-Different-Phenotype (%): 11%
  Total Cell Count: 1005
[10]
  Population Apoptotic (%): 13%
  Population Fragmented Nuclei (%): 16%
  Population Healthy Nuclei (%): 77%
  Population Hoechst High Intensity Objects (%): 3%
  Population Membrane Permeable-Phenotype (%): 0%
  Population Mitochondria Different-Phenotype (%): 21%
  Population Mitotic Cells (%): 86%
  Population Normal (%): 96%
  Population Pyknosed Nuclei (%): 6%
  Population Tubulin-Different-Phenotype (%): 12%
  Total Cell Count: 714
[11]
  Population Apoptotic (%): 25%
  Population Fragmented Nuclei (%): 15%
  Population Healthy Nuclei (%): 76%
  Population Hoechst High Intensity Objects (%): 2%
  Population Membrane Permeable-Phenotype (%): 1%
  Population Mitochondria Different-Phenotype (%): 17%
  Population Mitotic Cells (%): 75%
  Population Normal (%): 97%
  Population Pyknosed Nuclei (%): 7%
  Population Tubulin-Different-Phenotype (%): 15%
  Total Cell Count: 685
[12]
  Population Apoptotic (%): 20%
  Population Fragmented Nuclei (%): 14%
  Population Healthy Nuclei (%): 79%
  Population Membrane Permeable-Phenotype (%): 0%
  Population Mitochondria Different-Phenotype (%): 30%
  Population Mitotic Cells (%): 80%
  Population Pyknosed Nuclei (%): 6%
  Population Tubulin-Different-Phenotype (%): 14%
  Total Cell Count: 537
